Source: ChEMBL document CHEMBL2010685, “Synthesis and biological evaluation of novel bifendate derivatives bearing 6,7-dihydro-dibenzo[c,e]azepine scaffold as potent P-glycoprotein inhibitors” (Eur J Med Chem, 2012)
The source made the active and inactive calls. The calls are words filed in the database; no cut-off is given here.

What was measured:
[1] = Cytotoxicity against human K562/A02 cells expressing p-glycoprotein after 72 hrs by MTS assay; assay type: functional, cell-based; settings: K562/A02, 72 h
Summary of the method: (§1)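 K562 and K562/A02 cells (1 × 10⁴/well) seeded in RPMI-1640 and incubated 24 h. Exponentially growing cells then exposed to various compound concentrations for 72 h at 37 °C (5% CO₂, 95% humidity). MTS added for 3 h more, absorbance read at 490 nm. IC₅₀ from dose-response curves, mean of triplicate experiments.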

K562 [2] = assay: Cytotoxicity against human K562 cells after 72 hrs by MTS assay; assay type: functional, cell-based; settings: K562, 72 h; summary of the method: as §1
[3] = biological target: T1, ATP-dependent translocase ABCB1 (Homo sapiens, UniProt P08183); assay: Inhibition of p-glycoprotein protein expression in human K562/A02 cells at 5 uM after 72 hrs by Western blot analysis; assay type: functional, cell-based; settings: k562/a02, 72 h
T1 sequence (P08183 whole entry): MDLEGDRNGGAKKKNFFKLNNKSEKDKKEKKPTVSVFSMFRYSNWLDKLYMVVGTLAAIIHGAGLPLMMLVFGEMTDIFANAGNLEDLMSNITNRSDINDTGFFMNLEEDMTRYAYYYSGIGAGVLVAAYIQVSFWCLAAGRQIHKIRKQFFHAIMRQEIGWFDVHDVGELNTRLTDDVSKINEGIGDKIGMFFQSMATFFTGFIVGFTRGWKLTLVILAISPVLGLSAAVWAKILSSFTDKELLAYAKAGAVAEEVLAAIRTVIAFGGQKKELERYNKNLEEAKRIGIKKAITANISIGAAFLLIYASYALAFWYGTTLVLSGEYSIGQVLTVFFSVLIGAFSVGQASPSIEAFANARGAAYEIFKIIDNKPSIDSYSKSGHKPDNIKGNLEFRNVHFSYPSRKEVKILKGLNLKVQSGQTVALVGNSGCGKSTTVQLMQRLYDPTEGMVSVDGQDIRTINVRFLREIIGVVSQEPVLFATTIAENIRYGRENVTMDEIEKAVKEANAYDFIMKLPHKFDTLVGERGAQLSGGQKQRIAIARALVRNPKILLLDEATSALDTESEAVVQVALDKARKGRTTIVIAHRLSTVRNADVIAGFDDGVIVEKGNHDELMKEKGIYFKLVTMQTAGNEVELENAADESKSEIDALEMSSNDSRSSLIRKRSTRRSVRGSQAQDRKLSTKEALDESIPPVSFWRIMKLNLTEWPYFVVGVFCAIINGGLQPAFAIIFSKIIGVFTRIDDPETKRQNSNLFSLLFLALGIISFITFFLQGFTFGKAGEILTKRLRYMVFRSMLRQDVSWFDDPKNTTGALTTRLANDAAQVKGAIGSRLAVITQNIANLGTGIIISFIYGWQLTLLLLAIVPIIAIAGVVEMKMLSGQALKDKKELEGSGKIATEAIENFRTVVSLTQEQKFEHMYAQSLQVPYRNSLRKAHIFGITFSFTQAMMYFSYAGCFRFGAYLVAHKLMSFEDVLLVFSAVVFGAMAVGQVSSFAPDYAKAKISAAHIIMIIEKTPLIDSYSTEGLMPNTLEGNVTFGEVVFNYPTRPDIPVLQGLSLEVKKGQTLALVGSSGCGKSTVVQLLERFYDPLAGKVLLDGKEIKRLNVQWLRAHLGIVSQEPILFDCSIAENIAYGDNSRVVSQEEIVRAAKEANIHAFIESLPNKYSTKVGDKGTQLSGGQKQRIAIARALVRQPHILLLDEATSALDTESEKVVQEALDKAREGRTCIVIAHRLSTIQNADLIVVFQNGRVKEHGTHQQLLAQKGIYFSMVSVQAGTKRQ

[4] = Cytotoxicity against human K562/A02 cells expressing p-glycoprotein assessed as cell killing at 5 uM after 72 hrs by MTS assay; assay type: cell-based; settings: k562/a02, 72 h
K562/A02 [5] = assay: Reversal of p-glycoprotein-mediated multidrug-resistant in human K562/A02 cells assessed as increase of adriamycin-induced cytotoxic effect at 2.5 uM after 72 hrs by MTS assay; assay type: cell-based
Summary of the method: (§2)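 Viability by MTS assay. Survival rate expressed as percent growth relative to untreated control, mean ± S.D. of three independent experiments.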

[6] = biological target: T1, ATP-dependent translocase ABCB1; assay: Inhibition of p-glycoprotein in human K562/A02 cells assessed as accumulation of rhodamine 123 by flow cytometry; assay type: cell-based
Summary of the method: (§3)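 Rh123 or adriamycin (0.5) then added for 30 min. Stopped with ice-cold PBS and centrifugation, washed three times in ice-cold PBS, analysed by flow cytometry. Fluorescence expressed as fold of 0.1% DMSO control; three independent experiments.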

K562 [7] = assay: Cytotoxicity against human K562 cells assessed as cell killing at 5 uM after 72 hrs by MTS assay; assay type: cell-based; settings: k562, 72 h
[8] = biological target: T1, ATP-dependent translocase ABCB1; assay: Inhibition of p-glycoprotein mRNA expression in human K562/A02 cells at 5 uM after 72 hrs by RT-PCR analysis; assay type: functional, cell-based; settings: k562/a02, 72 h
K562 [9] = assay: Induction of rhodamine 123 accumulation in human K562 cells at 0.3 to 10 uM by flow cytometry; assay type: functional, cell-based; summary of the method: as §3
[10] = biological target: T1, ATP-dependent translocase ABCB1; assay: Inhibition of p-glycoprotein in human K562/A02 cells assessed as accumulation of rhodamine 123 at 10 uM by flow cytometry relative to control; assay type: cell-based; settings: k562/a02, 10 µM; summary of the method: as §3
[11] = Induction of ATPase activity of p-glycoprotein at 200 uM by luminescence assay relative to control
[12] = Cytotoxicity against human K562/A02 cells expressing p-glycoprotein assessed as cell survival rate at 1.25 uM after 72 hrs by MTS assay; assay type: cell-based; settings: read-out: Activity
[13] = Reversal of p-glycoprotein-mediated multidrug-resistant in human K562/A02 cells assessed as increase of adriamycin-induced cytotoxic effect at 2.5 uM treated for 24 hrs followed by adriamycin treated 6 hrs after drug washout by MTS assay; assay type: cell-based
K562/A02 [14] = assay: Reversal of p-glycoprotein-mediated multidrug-resistant in human K562/A02 cells assessed as increase of adriamycin-induced cytotoxic effect at 5 uM after 72 hrs by MTS assay; assay type: cell-based; summary of the method: as §2
[15] = Induction of ATPase activity of p-glycoprotein at 40 uM by luminescence assay relative to control
[16] = biological target: T1, ATP-dependent translocase ABCB1; assay: Inhibition of p-glycoprotein in human K562/A02 cells assessed as accumulation of adriamycin by flow cytometry; assay type: cell-based; summary of the method: as §3
K562/A02 [17] = assay: Reversal of p-glycoprotein-mediated multidrug-resistant in human K562/A02 cells assessed as increase of adriamycin-induced cytotoxic effect at 1.25 uM after 72 hrs by MTS assay; assay type: cell-based; summary of the method: as §2
[18] = biological target: T1, ATP-dependent translocase ABCB1; assay: Inhibition of p-glycoprotein-mediated rhodamine 123 efflux in human K562/A02 cells at 2.5 uM after 60 mins by fluorescence microscopic analysis; assay type: cell-based; settings: k562/a02, 1 h
K562 [19] = assay: Induction of adriamycin accumulation in human K562 cells at 0.3 to 10 uM by flow cytometry; assay type: functional, cell-based; summary of the method: as §3
[20] = biological target: T1, ATP-dependent translocase ABCB1; assay: Inhibition of p-glycoprotein-mediated rhodamine 123 efflux in human K562/A02 cells after 60 mins by fluorescence microscopic analysis; assay type: cell-based; settings: k562/a02, 1 h
K562 [21] = assay: Potentiation of adriamycin-induced cytotoxic effect in human K562 cells assessed as cell survival rate at 1.25 to 5 uM after 72 hrs by MTS assay; assay type: functional, cell-based; summary of the method: as §2
[22] = Reversal of p-glycoprotein-mediated multidrug-resistant in human K562/A02 cells assessed as increase of adriamycin-induced cytotoxic effect at 2.5 uM treated for 24 hrs followed by adriamycin treated 24 hrs after drug washout by MTS assay; assay type: cell-based; settings: K562/A02, 24 h
[23] = Reversal of p-glycoprotein-mediated multidrug-resistant in human K562/A02 cells assessed as increase of adriamycin-induced cytotoxic effect at 2.5 uM treated 24 hrs before adriamycin challenge followed by drug washout by MTS assay; assay type: cell-based
K562/A02 [24] = assay: Reversal of p-glycoprotein-mediated multidrug-resistant in human K562/A02 cells assessed as increase of adriamycin-induced cytotoxic effect after 72 hrs by MTS assay; assay type: cell-based; summary of the method: as §2
[25] = Reversal of p-glycoprotein-mediated multidrug-resistant in human K562/A02 cells assessed as increase of adriamycin-induced cytotoxic effect at 2.5 uM treated for 24 hrs followed by adriamycin treated 12 hrs after drug washout by MTS assay; assay type: cell-based
[26] = Reversal of p-glycoprotein-mediated multidrug-resistant in human K562/A02 cells assessed as increase of adriamycin-induced cytotoxic effect at 10 uM treated for 24 hrs followed by adriamycin treated 24 hrs after drug washout by MTS assay; settings: K562/A02, 24 h
[27] = Reversal of p-glycoprotein-mediated multidrug-resistant in human K562/A02 cells assessed as increase of adriamycin-induced cytotoxic effect at 10 uM treated for 24 hrs followed by adriamycin treated 12 hrs after drug washout by MTS assay
[28] = Reversal of p-glycoprotein-mediated multidrug-resistant in human K562/A02 cells assessed as increase of adriamycin-induced cytotoxic effect at 10 uM treated 24 hrs before adriamycin challenge followed by drug washout by MTS assay
[29] = Reversal of p-glycoprotein-mediated multidrug-resistant in human K562/A02 cells assessed as increase of adriamycin-induced cytotoxic effect at 10 uM treated for 24 hrs followed by adriamycin treated 6 hrs after drug washout by MTS assay
K562 [30] = assay: Ratio of IC50 for human K562/A02 cells expressing p-glycoprotein to IC50 for human K562 cells; assay type: functional

Row | Compound | IC50 [1] [µM] | IC50 (K562 [2]) [µM] | Activity [4] [%] | Activity (K562 [7]) [%] | other results
1 | CCCCN1Cc2cc(OC)c3c(c2-c2c(cc(OC)c4c2OCO4)C1)OCO3 | > 100 | 77.5 | – | – | –
2 | COc1cc2c(c3c1OCO3)-c1c(cc(OC)c3c1OCO3)CN(CCc1ccccc1)C2 | 34.1 | 45.4 | 10 | 10 | inhibition (INH) [3]: Not Active; Activity (K562/A02 [5]): Active; inhibition (INH) [6]: Dose-dependent effect; inhibition (INH) [8]: Not Active; Activity (K562 [9]): inactive; fold change (FC) [10]: 10.1
3 | CCCN1Cc2cc(OC)c3c(c2-c2c(cc(OC)c4c2OCO4)C1)OCO3 | 87.6 | 106 | 10 | 10 | –
4 | COC(=O)CN1Cc2cc(OC)c3c(c2-c2c(cc(OC)c4c2OCO4)C1)OCO3 | > 100 | > 100 | – | – | –
5 | CCCCN1Cc2cc(OC)c3c(c2-c2c(cc(OC)c4c2OCO4)C1=O)OCO3 | 44.6 | 41.7 | – | – | –
6 | COc1cc2c(c3c1OCO3)-c1c(cc(OC)c3c1OCO3)CN(CCO)C2 | > 200 | > 200 | 10 | 10 | –
7 | COC(=O)c1cc(OC)c2c(c1-c1c(C(=O)OC)cc(OC)c3c1OCO3)OCO2 [BIFENDATE] | – | – | – | – | fold change (FC) [10]: 1.2
8 | CCN1Cc2cc(OC)c3c(c2-c2c(cc(OC)c4c2OCO4)C1)OCO3 | 117 | 125 | 10 | 10 | –
9 | CCN1Cc2cc(OC)c3c(c2-c2c(cc(OC)c4c2OCO4)C1=O)OCO3 | > 100 | > 100 | – | – | –
10 | SODIUM ORTHOVANAD | – | – | – | – | RLU [11]: 282000
11 | COc1cc2c(c3c1OCO3)-c1c(cc(OC)c3c1OCO3)CN(Cc1ccccc1)C2 | 112 | > 200 | 10 | 10 | inhibition (INH) [3]: Not Active; inhibition (INH) [6]: Dose-dependent effect; inhibition (INH) [8]: Not Active; Activity (K562 [9]): inactive; inhibition (INH) [10]: Active
12 | COc1cc2c(c3c1OCO3)-c1c(cc(OC)c3c1OCO3)C(=O)N(Cc1ccccc1)C2 | 53.4 | 43.5 | – | – | –
13 | COc1cc2c(c3c1OCO3)-c1c(cc(OC)c3c1OCO3)CN(c1ccccc1)C2 | > 100 | > 100 | – | – | –
14 | COc1cc2c(c3c1OCO3)-c1c(cc(OC)c3c1OCO3)CN(C)C2 | 107 | 140 | 10 | 10 | –
15 | COc1cc2c(c3c1OCO3)-c1c(cc(OC)c3c1OCO3)CN(CCc1ccc3c(c1)OCO3)C2 | 46.9 | 53.7 | 10 | 10 | inhibition (INH) [3]: Not Active; viability at 72 h, 1.25 µM [12]: 98%; IC50 [13]: 2.47 µM; Activity (K562/A02 [14]): 6%; Activity (K562/A02 [5]): 8%; RLU [15]: 283000; inhibition (INH) [6]: Dose-dependent effect; inhibition (INH) [16]: Dose-dependent effect; Activity (K562/A02 [17]): 30%; inhibition (INH) [18]: Active; Activity (K562 [19]): inactive; inhibition (INH) [20]: Dose-dependent effect; Activity (K562 [21]): inactive; IC50 [22]: 10.3 µM; IC50 [23]: 1.78 µM; Activity (K562/A02 [24]): Dose-dependent effect; inhibition (INH) [8]: Not Active; Activity (K562 [9]): inactive; fold change (FC) [10]: 11.2; IC50 [25]: 5.03 µM
16 | COc1ccc(CCN(C)CCCC(C#N)(c2ccc(OC)c(OC)c2)C(C)C)cc1OC (stereo unspecified) | – | – | – | – | IC50 [26]: 51.4 µM; IC50 [27]: 51.1 µM; Activity (K562/A02 [14]): > 50%; inhibition (INH) [6]: Dose-dependent effect; inhibition (INH) [16]: Dose-dependent effect; Activity (K562 [19]): inactive; IC50 [28]: 12.9 µM; Activity (K562 [9]): inactive; IC50 [29]: 26.1 µM
17 | COC(=O)CN1Cc2cc(OC)c3c(c2-c2c(cc(OC)c4c2OCO4)C1=O)OCO3 | > 100 | > 100 | – | – | –
18 | COc1cccc2c1C(=O)c1c(O)c3c(c(O)c1C2=O)C[C@@](O)(C(=O)CO)C[C@@H]3O[C@H]1C[C@H](N)[C@H](O)[C@H](C)O1 [DOXORUBICIN] | 46.7 | – | – | – | Ratio IC50 (K562 [30]): 108
